As a reminder, the Ki is the dissociation constant of the complex between target and ligand, obtained from inhibition or displacement.

The target of one series is mTOR kinase. Particulars: read-out: inhibition constant (Ki) mTOR kinase; cited from earlier work.
For series [1] the following is noted: in vitro; weakly basic molecule; cited from earlier work.
For series [2], the system named is xenograft cancer models with PI3K-mutant, PTEN-null, and KRAS-mutant cell lines. Conditions: multiple xenograft models; cited from earlier work.
The subject of series [3] is tumor glucose uptake (FDG-PET). The experiment in a line: FDG-PET tumor uptake. It counts as in vivo, human. In outline: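 Patients with advanced solid tumours received oral test compound once daily. FDG-PET/CT scans were taken at baseline and 1-4 h after dosing on days 22 and 55. Scans were centrally assessed by EORTC criteria, with SUVmax change as the measure. PIK3CA hotspot mutations in archival FFPE tumour DNA were typed by DxS allele-specific PCR, qRT-PCR or Sanger sequencing.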

In the case of `Cc1c(CN2CCN(C(=O)[C@H](C)O)CC2)sc2c(N3CCOCC3)nc(-c3cnc(N)nc3)nc12` [apitolisib], the Ki at mTOR kinase was 17.3 nM. Also, the drug solubility result in series [1] is “pH-dependent drug solubility”. Besides, in series [2], the Tumor growth inhibition result is “Tumor growth inhibition has been demonstrated”. Besides, in series [3] (40 mg QD), the “patients with PIK3CA mutations with more than 25% mean decrease in SUVmax” value was 9/12. In series [3] (40 mg QD (21/32)), the “patients with decrease in FDG-PET uptake of >25%” value amounted to 66%. In series [3] (all dose cohorts (10 out of 14)), the “PIK3CA mutation patients with FDG-PET response” value is on record as 71%.

The values are drawn from paper PMC4876928 (Clinical cancer research : an official journal of the …, 2016).
